Assay results: ChEMBL document CHEMBL1124037, “Structure-activity relationship in PAF-acether. 4. Synthesis and biological activities of carboxylate isosteres” (J Med Chem, 1988)

How the values were obtained:
[1] = test system: Oryctolagus cuniculus; assay: In vitro antiaggregation activity against PAF-acether induced platelet aggregation when administered at dose of 1 uM/Kg after 2 minutes; format: functional
[2] = organism: Oryctolagus cuniculus; assay: In vitro aggregant (agonist) activity inducing platelet aggregation
[3] = test system: Cavia porcellus; assay: In vivo activity for protection against PAF acether induced thrombocytopenia in guinea pig after 5 min of intravenous administration (1 mg/kg); format: functional
Outline: (§1)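 Male Hartley guinea pigs (450-500 g), urethane 1.25 g/kg ip, pancuronium 2 mg/kg, ventilated (50 strokes/min, 10 mL/kg). Antagonist iv 5 min before PAF 100 ng/kg iv. Konzett-Rossler lung inflation resistance vs control group; platelet counts from carotid blood 1 min before and after PAF. Percent inhibition per dose.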

[4] = test system: Cavia porcellus; assay: In vivo activity for protection against PAF acether induced thrombocytopenia in guinea pig after 5 min of intravenous administration (2 mg/kg); format: functional; outline: as §1
[5] = test system: Cavia porcellus; assay: In vivo activity for protection against PAF-acether induced bronchoconstriction in guinea pig after 5 min of intravenous administration (0.5 mg/kg); format: functional; outline: as §1
[6] = test system: Cavia porcellus; assay: In vivo activity for protection against PAF-acether induced bronchoconstriction in guinea pig after 5 min of intravenous administration (1 mg/kg); format: functional; outline: as §1
[7] = test system: Cavia porcellus; assay: In vivo activity for protection against PAF-acether induced bronchoconstriction in guinea pig after 5 min of intravenous administration (2 mg/kg); format: functional; outline: as §1
[8] = test system: Cavia porcellus; assay: In vivo activity for protection against acetylcholine induced bronchoconstriction in guinea pig after 5 min of intravenous administration (1 mg/kg); format: functional
[9] = test system: Cavia porcellus; assay: In vivo activity for protection against acetylcholine induced bronchoconstriction in guinea pig after 5 min of intravenous administration (2 mg/kg); format: functional
[10] = test system: Cavia porcellus; assay: In vivo activity for protection against histamine induced bronchoconstriction in guinea pig after 5 min of intravenous administration (1 mg/kg); format: functional
[11] = test system: Cavia porcellus; assay: In vivo activity for protection against histamine induced bronchoconstriction in guinea pig after 5 min of intravenous administration (2 mg/kg); format: functional
[12] = test system: Oryctolagus cuniculus; assay: […] antagonistic activity against platelet aggregation; format: functional
[13] = test system: Oryctolagus cuniculus; assay: […] antagonistic activity against PAF induced platelet aggregation (5 x 10e-8 M ); format: functional
Outline: (§2)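 Rabbit PRP (male New Zealand, citrated cardiac-puncture blood, 300g 10 min; 300 000 per µL). Antagonist added to stirred PRP 2 min before PAF (5×10⁻⁸ M), collagen (40 µg/mL) or arachidonic acid (2×10⁻⁴ M). Born turbidimetric aggregometry; inhibition vs control aggregation; IC50 from dose-response curves. Compounds dissolved in ethanol 10 mg/mL stock, diluted in saline.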

[14] = test system: Oryctolagus cuniculus; assay: […] antagonistic activity against collagen induced platelet aggregation (40 ug/mL); format: functional; outline: as §2
[15] = test system: Oryctolagus cuniculus; assay: […] antagonistic activity against arachidonic-acid induced platelet aggregation (2*10e-4 M); format: functional; outline: as §2
[16] = test system: Rattus norvegicus; assay: In vivo activity for protection against PAF acether induced hypotension in rat after 5 mins of intravenous administration (2 mg/kg); format: functional
Outline: (§3)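 Male Sprague-Dawley rats (280-300 g), pentobarbital 50 mg/kg ip; jugular iv dosing, carotid arterial pressure by transducer. Control response to PAF 0.3 µg/kg iv, then antagonist; PAF 0.3 µg/kg re-injected and hypotension recorded. One antagonist dose per rat; percent inhibition per dose.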

[17] = test system: Rattus norvegicus; assay: In vivo activity for protection against acetylcholine induced hypotension in rat after 5 mins of intravenous administration (2 mg/kg); format: functional
Outline: (§4)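 Male Sprague-Dawley rats (280-300 g), pentobarbital 50 mg/kg ip; jugular iv dosing, carotid pressure recorded. Same protocol as the PAF challenge but using acetylcholine 1 µg/kg iv as agonist: control response, antagonist, then re-challenge. One antagonist dose per rat; percent inhibition per dose.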

[18] = test system: Cavia porcellus; assay: In vivo activity for protection against PAF acether induced bronchoconstriction in guinea pig after 5 min of intravenous administration (1 mg/kg); format: functional; outline: as §1
[19] = test system: Cavia porcellus; assay: In vivo activity for protection against PAF acether induced bronchoconstriction in guinea pig after 5 min of intravenous administration (2 mg/kg); format: functional; outline: as §1
[20] = test system: Cavia porcellus; assay: In vivo activity for protection against acetylcholine induced bronchoconstriction in guinea pig after 5 min of intravenous administration (5 mg/kg); format: functional
[21] = test system: Rattus norvegicus; assay: In vivo activity for protection against PAF acether induced hypotension in rat after 5 mins of intravenous administration (5 mg/kg); format: functional; outline: as §3
[22] = test system: Rattus norvegicus; assay: In vivo activity for protection against acetylcholine induced hypotension in rat after 5 mins of intravenous administration (5 mg/kg); format: functional; outline: as §4
[23] = test system: Cavia porcellus; assay: In vivo activity for protection against PAF acether induced thrombocytopenia in guinea pig after 5 min of intravenous administration (0.5 mg/kg); format: functional; outline: as §1
[24] = test system: Cavia porcellus; assay: In vivo activity for protection against PAF acether induced bronchoconstriction in guinea pig after 5 min of intravenous administration (0.5 mg/kg); format: functional; outline: as §1
[25] = test system: Rattus norvegicus; assay: In vivo activity for protection against PAF acether induced hypotension in rat after 5 mins of intravenous administration (1 mg/kg); format: functional; outline: as §3
[26] = test system: Rattus norvegicus; assay: In vivo activity for protection against acetylcholine induced hypotension in rat after 5 mins of intravenous administration (1 mg/kg); format: functional; outline: as §4
[27] = test system: Cavia porcellus; assay: In vivo activity for protection against acetylcholine-induced bronchoconstriction in guinea pig after 5 min of intravenous administration (1 mg/kg); format: functional
[28] = test system: Cavia porcellus; assay: In vivo activity for protection against acetylcholine-induced bronchoconstriction in guinea pig after 5 min of intravenous administration (2 mg/kg); format: functional
[29] = test system: Oryctolagus cuniculus; assay: […] antagonistic activity against arachidonic-acid induced platelet aggregation at a concentration of 2*10e-4 M; format: functional; outline: as §2
[30] = test system: Oryctolagus cuniculus; assay: […] antagonistic activity against collagen induced platelet aggregation at a concentration of 40 ug/mL; format: functional; outline: as §2
[31] = test system: Oryctolagus cuniculus; assay: […] antagonistic activity against PAF induced platelet aggregation at a concentration of 5 x 10e-8 M; format: functional; outline: as §2

Structure (SMILES) | EC50 [1] [µM] | EC50 [2] [µM] | EC50 [13] [µM] | EC50 [14] [µM] | EC50 [15] [µM] | Protection [3] [%] | Protection [4] [%] | Protection [5] [%] | Protection [6] [%] | Protection [8] [%] | Protection [9] [%] | Protection [10] [%] | Protection [11] [%] | ED50 [12] [µM] | Protection [16] [%] | Protection [17] [%] | Protection [18] [%] | Protection [19] [%] | Protection [25] [%] | Protection [26] [%] | further results
CCCCCCCCCCCCCCCCCCOCC(COC(=O)CCCC[N+](C)(C)C)OCC.[I-] (stereo unspecified) |  |  | 8 | 60 | > 100 | 24 | 55 | 69 | 77 | 0 | 9 | 0 | 0 | >100 | 20 | 17 |  |  |  |  | Protection [7]: 73%
CCCCCCCCCCCCCCCCCCOCC(COC(=O)CC[N+](C)(C)C)OC(C)=O (stereo unspecified) | 24 | > 100 |  |  |  |  |  |  |  |  |  |  |  |  |  |  |  |  |  |  | 
CCCCCCCCCCCCCCCCCCNC(=O)OCC(COC(=O)CCCC[N+](C)(C)C)OC(C)=O.[I-] (stereo unspecified) |  |  | 13 | 70 | > 100 |  | 38 |  |  |  | 79 |  | 17 | >100 | 46 | 63 | 88 | 90 |  |  | Protection [20]: 80%; Protection [21]: 58%; Protection [22]: 74%
CCCCCCCCCCCCCCCCCCNC(=O)OCC(COP(=O)([O-])OCC[n+]1ccsc1)OC (stereo unspecified) |  |  | 30.5 | 89 |  | 62 | 69 |  |  |  |  |  |  | >100 |  |  | 72 | 85 | 45 | 0 | Protection [23]: 32%; Protection [24]: 53%
CCCCCCCCCCCCCCCCCCOC[C@H](COC(=O)CCCC[N+](C)(C)C)OC(C)=O.[I-] |  |  |  |  |  | 38 | 57 | 79 | 90 |  |  | 35 | 20 | >100 | 32 | 5 |  |  | 18 | 18 | Protection [7]: 88%; Protection [27]: 21%; Protection [28]: 0%; EC50 [29]: > 100 µM; EC50 [30]: ~90 µM; EC50 [31]: 20 µM
CCCCCCCCCCCCCCCCCCOCC(COC(=O)CCC[n+]1ccccc1)OCC.[Cl-] (stereo unspecified) |  |  | 1.5 | 100 | > 100 | 52 | 60 | 60 | 100 | 34 | 16 | 16 | 8 | >100 | 53 | 22 |  |  | 51 | 20 | 

Continued, in another order:

EC50 [1] [µM] | EC50 [2] [µM] | EC50 [13] [µM] | EC50 [14] [µM] | EC50 [15] [µM] | Structure (SMILES) | Protection [3] [%] | Protection [4] [%] | Protection [5] [%] | Protection [6] [%] | Protection [8] [%] | Protection [9] [%] | Protection [10] [%] | Protection [11] [%] | ED50 [12] [µM] | Protection [16] [%] | Protection [17] [%] | Protection [18] [%] | Protection [19] [%] | Protection [25] [%] | Protection [26] [%] | further results
12 | > 100 |  |  |  | CCCCCCCCCCCCCCCCCCOCC(COC(=O)CCC[N+](C)(C)C)OC(C)=O (stereo unspecified) |  |  |  |  |  |  |  |  |  |  |  |  |  |  |  | 
18 | > 100 |  |  |  | CCCCCCCCCCCCCCCCCCOCC(COC(=O)CCCC[N+](C)(C)C)OC(C)=O (stereo unspecified) |  |  |  |  |  |  |  |  |  |  |  |  |  |  |  | 
 |  | 11 | 84 | > 100 | CCCCCCCCCCCCCCCCCCOC[C@@H](COC(=O)CCCC[N+](C)(C)C)OC(C)=O.[I-] | 63 | 49 |  |  | 0 | 0 | 0 | 0 | >100 | 34 | 20 | 91 | 93 | 12 | 16 | Protection [24]: 61%
